Drawing on BindingDB's records for doi:10.1016/j.bmc.2010.01.049 (Glaxosmithkline, 2010), this text covers EC50 for eight compounds.

Structures can show the parent of a compound that is named as a salt.

Test [1] has as its target Melanocyte-stimulating hormone receptor (Homo sapiens, UniProt Q01726). Description: Agonist activity at human MC1R expressed in CHO cells after 4 hrs by luciferase reporter gene assay. In short, it runs like this:
(§1)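 CHO-6xCRE-luc+ cells expressing the human receptor, plated at 4000 cells/well in DMEM/F12 with 10% FBS 48 h before assay. Switched to serum-free medium 16 h before compound addition, then incubated 4 h at 37 °C. Luciferase read after 10 min dark adaptation. Activity expressed as % of fold stimulation by 1 × 10^-7 M NDP-aMSH (duplicate control wells).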
Background: In a reporter assay the amount or activity of a reporter protein is the signal.

The target in a further test is Melanocortin receptor 4 (Homo sapiens, UniProt P32245). Nature of the test: Agonist activity at human MC4R expressed in CHO cells after 4 hrs by luciferase reporter gene assay. In short, it runs like this:
as §1

Chain of Melanocortin receptor 4 (P32245 whole entry): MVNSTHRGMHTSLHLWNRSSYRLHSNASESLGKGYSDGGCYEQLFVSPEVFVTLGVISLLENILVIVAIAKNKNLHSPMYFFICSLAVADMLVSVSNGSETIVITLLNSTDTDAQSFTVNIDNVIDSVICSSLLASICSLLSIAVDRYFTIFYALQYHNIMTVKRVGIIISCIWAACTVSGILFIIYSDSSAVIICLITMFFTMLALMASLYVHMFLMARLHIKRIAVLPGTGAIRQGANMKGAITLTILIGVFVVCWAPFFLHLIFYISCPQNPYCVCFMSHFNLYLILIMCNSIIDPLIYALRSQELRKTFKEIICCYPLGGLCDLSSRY
Chain of Melanocyte-stimulating hormone receptor (Q01726 whole entry): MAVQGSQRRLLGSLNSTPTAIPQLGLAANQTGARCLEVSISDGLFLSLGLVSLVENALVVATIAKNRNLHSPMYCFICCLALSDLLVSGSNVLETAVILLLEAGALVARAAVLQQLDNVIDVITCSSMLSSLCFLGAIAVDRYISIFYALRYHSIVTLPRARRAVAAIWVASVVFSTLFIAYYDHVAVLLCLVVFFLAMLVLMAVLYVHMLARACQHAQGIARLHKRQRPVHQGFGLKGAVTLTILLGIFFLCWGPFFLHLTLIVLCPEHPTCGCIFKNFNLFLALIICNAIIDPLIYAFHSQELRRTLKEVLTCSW

As a reminder, the EC50 is the concentration that produces a half-maximal response. A lower EC50 goes with greater potency. `CC(C)N(C(=O)CN1C=CN(c2ccccc2)C(=O)[C@@H](Cc2n[nH]c3ccccc23)C1=O)c1ccccc1` came in with an EC50 in test [1] of over 31.6 µM.

Take `CC(C)N(C(=O)CN1C=CN(c2ccccc2)C(=O)C(Cc2n[nH]c3ccccc23)C1=O)c1ccc(O)cc1` (stereo unspecified): the EC50 at Melanocortin receptor 4 was over 31.6 µM.

In the case of `COc1ccc(N(C(=O)CN2C=CN(C3CCCCC3)C(=O)C(Cc3ccccc3)C2=O)C(C)C)cc1` (racemic) [(+/-)-2-[4-Cyclohexyl-5,7-dioxo-6-(phenylmethyl)-4,5,6,7-tetrahydro-1H-1,4-diazepin-1-yl]-N-(1-methylethyl)-N-[4-(methyloxy)phenyl]acetamide], the EC50 (on Melanocortin receptor 4; in test [1]) was over 31.6 µM throughout.

With `COc1ccc(N(C(=O)CN2C=CN(C3CCCCC3)C(=O)C(Cc3n[nH]c4ccccc34)C2=O)C(C)C)cc1` (racemic) [(+/-)-2-[4-Cyclohexyl-6-(1H-indazol-3-ylmethyl)-5,7-dioxo-4,5,6,7-tetrahydro-1H-1,4-diazepin-1-yl]-N-(1-methylethyl)-N-[4-(methyloxy)phenyl]acetamide trifluoroacetate], the EC50 (at Melanocortin receptor 4; in test [1]) was over 31.6 µM in each case.

Consider `COc1ccc(N(C(=O)CN2C=CN(Cc3ccccc3)C(=O)C(Cc3n[nH]c4ccccc34)C2=O)C(C)C)cc1` (racemic) [(+/-)-2-[6-(1H-Indazol-3-ylmethyl)-5,7-dioxo-4-(phenylmethyl)-4,5,6,7-tetrahydro-1H-1,4-diazepin-1-yl]-N-(1-methylethyl)-N-[4-(methyloxy)phenyl]acetamide], for which the EC50 at Melanocortin receptor 4 was over 31.6 µM.

As for `CC(C)N(C(=O)CN1C=CN(c2ccccc2)C(=O)C(Cc2n[nH]c3ccccc23)C1=O)c1ccc(N2CCOCC2)cc1` (racemic) [(+/-)-2-[6-(1H-Indazol-3-ylmethyl)-5,7-dioxo-4-phenyl-4,5,6,7-tetrahydro-1H-1,4-diazepin-1-yl]-N-(1-methylethyl)-N-[4-(4-morpholinyl)phenyl]acetamide], the EC50 on Melanocortin receptor 4 was over 31.6 µM.

As to `CC(C)N(C(=O)CN1C=CN(C)C(=O)C(Cc2n[nH]c3cc(F)ccc23)C1=O)c1ccc(F)cc1` (racemic) [(+/-)-2-{6-[(6-Fluoro-1H-indazol-3-yl)methyl]-4-methyl-5,7-dioxo-4,5,6,7-tetrahydro-1H-1,4-diazepin-1-yl}-N-(4-fluorophenyl)-N-(1-methylethyl)acetamide], on Melanocortin receptor 4, the EC50 is over 31.6 µM.

Take `COc1ccc(N(C(=O)CN2C=CN(c3ccccc3)C(=O)C(Cc3nn(C)c4ccccc34)C2=O)C(C)C)cc1` (racemic) [(+/-)-N-(1-methylethyl)-2-{6-[(1-methyl-1H-indazol-3-yl)methyl]-5,7-dioxo-4-phenyl-4,5,6,7-tetrahydro-1H-1,4-diazepin-1-yl}-N-[4-(methyloxy)phenyl]acetamide]: the EC50 (at Melanocortin receptor 4; in test [1]) was over 31.6 µM in each case.
